Experimental data reported in paper PMC3822732 (Journal of Cellular and Molecular Medicine, 2009).
pKd: −log10 of the molar value. Like-named read-outs stand apart in the source and are kept apart here.

Assays:
[1] = cited from earlier work
[2] = molecular target: LRP-1; details: read-out: Affinity for LRP-1; in other cell types; cited from earlier work
[3] = in situ brain perfusion; cited from earlier work
[4] = Immunohistochemical detection of Angiopep-2 in brain with anti-Angiopep-2 pAb; details: mice, 20 mg/kg tail vein, 60 min uptake, cold saline perfusion
[5] = tested on: bovine brain capillary endothelial cell monolayers; details: cited from earlier work
[6] = tested on: endothelial cells; assay: Endothelial cells exposed to Angiopep-2; type: cell-based; details: data not shown
[7] = after in situ perfusion; cited from earlier work
[8] = tested on: RBE4 cells; assay: [125I]-Angiopep-2 uptake assay in brain endothelial cells; type: cell-based, rat; details: [125I]-Angiopep-2 100 nM; poly-L-lysine 350 μg/ml, protamine 40 μg/ml
Outline: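 RBE4 brain endothelial cells were grown on collagen I in α-MEM/Ham's F-12 (1:1) with 10% heat-inactivated FCS, G418 and bFGF, seeded at 5 × 10⁴ cells/well and fed 3 days. Subconfluent cells in Ringer/HEPES pH 7.4 took up the tracer for 2 min at 37°C with a polycation, ± unlabelled peptide. Cells were lysed in 0.3 M NaOH and gamma counted, with unlabelled-cell background subtracted, in quadruplicate.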

[9] = molecular target: LRP-1 (Homo sapiens) (UniProt Q07954); details: cited from earlier work
[10] = molecular target: LRP-1 (Homo sapiens) (UniProt Q07954); details: cited from earlier work; remark: listed apart in the source

Sequence of LRP-1 (Homo sapiens) (Q07954 20-4544): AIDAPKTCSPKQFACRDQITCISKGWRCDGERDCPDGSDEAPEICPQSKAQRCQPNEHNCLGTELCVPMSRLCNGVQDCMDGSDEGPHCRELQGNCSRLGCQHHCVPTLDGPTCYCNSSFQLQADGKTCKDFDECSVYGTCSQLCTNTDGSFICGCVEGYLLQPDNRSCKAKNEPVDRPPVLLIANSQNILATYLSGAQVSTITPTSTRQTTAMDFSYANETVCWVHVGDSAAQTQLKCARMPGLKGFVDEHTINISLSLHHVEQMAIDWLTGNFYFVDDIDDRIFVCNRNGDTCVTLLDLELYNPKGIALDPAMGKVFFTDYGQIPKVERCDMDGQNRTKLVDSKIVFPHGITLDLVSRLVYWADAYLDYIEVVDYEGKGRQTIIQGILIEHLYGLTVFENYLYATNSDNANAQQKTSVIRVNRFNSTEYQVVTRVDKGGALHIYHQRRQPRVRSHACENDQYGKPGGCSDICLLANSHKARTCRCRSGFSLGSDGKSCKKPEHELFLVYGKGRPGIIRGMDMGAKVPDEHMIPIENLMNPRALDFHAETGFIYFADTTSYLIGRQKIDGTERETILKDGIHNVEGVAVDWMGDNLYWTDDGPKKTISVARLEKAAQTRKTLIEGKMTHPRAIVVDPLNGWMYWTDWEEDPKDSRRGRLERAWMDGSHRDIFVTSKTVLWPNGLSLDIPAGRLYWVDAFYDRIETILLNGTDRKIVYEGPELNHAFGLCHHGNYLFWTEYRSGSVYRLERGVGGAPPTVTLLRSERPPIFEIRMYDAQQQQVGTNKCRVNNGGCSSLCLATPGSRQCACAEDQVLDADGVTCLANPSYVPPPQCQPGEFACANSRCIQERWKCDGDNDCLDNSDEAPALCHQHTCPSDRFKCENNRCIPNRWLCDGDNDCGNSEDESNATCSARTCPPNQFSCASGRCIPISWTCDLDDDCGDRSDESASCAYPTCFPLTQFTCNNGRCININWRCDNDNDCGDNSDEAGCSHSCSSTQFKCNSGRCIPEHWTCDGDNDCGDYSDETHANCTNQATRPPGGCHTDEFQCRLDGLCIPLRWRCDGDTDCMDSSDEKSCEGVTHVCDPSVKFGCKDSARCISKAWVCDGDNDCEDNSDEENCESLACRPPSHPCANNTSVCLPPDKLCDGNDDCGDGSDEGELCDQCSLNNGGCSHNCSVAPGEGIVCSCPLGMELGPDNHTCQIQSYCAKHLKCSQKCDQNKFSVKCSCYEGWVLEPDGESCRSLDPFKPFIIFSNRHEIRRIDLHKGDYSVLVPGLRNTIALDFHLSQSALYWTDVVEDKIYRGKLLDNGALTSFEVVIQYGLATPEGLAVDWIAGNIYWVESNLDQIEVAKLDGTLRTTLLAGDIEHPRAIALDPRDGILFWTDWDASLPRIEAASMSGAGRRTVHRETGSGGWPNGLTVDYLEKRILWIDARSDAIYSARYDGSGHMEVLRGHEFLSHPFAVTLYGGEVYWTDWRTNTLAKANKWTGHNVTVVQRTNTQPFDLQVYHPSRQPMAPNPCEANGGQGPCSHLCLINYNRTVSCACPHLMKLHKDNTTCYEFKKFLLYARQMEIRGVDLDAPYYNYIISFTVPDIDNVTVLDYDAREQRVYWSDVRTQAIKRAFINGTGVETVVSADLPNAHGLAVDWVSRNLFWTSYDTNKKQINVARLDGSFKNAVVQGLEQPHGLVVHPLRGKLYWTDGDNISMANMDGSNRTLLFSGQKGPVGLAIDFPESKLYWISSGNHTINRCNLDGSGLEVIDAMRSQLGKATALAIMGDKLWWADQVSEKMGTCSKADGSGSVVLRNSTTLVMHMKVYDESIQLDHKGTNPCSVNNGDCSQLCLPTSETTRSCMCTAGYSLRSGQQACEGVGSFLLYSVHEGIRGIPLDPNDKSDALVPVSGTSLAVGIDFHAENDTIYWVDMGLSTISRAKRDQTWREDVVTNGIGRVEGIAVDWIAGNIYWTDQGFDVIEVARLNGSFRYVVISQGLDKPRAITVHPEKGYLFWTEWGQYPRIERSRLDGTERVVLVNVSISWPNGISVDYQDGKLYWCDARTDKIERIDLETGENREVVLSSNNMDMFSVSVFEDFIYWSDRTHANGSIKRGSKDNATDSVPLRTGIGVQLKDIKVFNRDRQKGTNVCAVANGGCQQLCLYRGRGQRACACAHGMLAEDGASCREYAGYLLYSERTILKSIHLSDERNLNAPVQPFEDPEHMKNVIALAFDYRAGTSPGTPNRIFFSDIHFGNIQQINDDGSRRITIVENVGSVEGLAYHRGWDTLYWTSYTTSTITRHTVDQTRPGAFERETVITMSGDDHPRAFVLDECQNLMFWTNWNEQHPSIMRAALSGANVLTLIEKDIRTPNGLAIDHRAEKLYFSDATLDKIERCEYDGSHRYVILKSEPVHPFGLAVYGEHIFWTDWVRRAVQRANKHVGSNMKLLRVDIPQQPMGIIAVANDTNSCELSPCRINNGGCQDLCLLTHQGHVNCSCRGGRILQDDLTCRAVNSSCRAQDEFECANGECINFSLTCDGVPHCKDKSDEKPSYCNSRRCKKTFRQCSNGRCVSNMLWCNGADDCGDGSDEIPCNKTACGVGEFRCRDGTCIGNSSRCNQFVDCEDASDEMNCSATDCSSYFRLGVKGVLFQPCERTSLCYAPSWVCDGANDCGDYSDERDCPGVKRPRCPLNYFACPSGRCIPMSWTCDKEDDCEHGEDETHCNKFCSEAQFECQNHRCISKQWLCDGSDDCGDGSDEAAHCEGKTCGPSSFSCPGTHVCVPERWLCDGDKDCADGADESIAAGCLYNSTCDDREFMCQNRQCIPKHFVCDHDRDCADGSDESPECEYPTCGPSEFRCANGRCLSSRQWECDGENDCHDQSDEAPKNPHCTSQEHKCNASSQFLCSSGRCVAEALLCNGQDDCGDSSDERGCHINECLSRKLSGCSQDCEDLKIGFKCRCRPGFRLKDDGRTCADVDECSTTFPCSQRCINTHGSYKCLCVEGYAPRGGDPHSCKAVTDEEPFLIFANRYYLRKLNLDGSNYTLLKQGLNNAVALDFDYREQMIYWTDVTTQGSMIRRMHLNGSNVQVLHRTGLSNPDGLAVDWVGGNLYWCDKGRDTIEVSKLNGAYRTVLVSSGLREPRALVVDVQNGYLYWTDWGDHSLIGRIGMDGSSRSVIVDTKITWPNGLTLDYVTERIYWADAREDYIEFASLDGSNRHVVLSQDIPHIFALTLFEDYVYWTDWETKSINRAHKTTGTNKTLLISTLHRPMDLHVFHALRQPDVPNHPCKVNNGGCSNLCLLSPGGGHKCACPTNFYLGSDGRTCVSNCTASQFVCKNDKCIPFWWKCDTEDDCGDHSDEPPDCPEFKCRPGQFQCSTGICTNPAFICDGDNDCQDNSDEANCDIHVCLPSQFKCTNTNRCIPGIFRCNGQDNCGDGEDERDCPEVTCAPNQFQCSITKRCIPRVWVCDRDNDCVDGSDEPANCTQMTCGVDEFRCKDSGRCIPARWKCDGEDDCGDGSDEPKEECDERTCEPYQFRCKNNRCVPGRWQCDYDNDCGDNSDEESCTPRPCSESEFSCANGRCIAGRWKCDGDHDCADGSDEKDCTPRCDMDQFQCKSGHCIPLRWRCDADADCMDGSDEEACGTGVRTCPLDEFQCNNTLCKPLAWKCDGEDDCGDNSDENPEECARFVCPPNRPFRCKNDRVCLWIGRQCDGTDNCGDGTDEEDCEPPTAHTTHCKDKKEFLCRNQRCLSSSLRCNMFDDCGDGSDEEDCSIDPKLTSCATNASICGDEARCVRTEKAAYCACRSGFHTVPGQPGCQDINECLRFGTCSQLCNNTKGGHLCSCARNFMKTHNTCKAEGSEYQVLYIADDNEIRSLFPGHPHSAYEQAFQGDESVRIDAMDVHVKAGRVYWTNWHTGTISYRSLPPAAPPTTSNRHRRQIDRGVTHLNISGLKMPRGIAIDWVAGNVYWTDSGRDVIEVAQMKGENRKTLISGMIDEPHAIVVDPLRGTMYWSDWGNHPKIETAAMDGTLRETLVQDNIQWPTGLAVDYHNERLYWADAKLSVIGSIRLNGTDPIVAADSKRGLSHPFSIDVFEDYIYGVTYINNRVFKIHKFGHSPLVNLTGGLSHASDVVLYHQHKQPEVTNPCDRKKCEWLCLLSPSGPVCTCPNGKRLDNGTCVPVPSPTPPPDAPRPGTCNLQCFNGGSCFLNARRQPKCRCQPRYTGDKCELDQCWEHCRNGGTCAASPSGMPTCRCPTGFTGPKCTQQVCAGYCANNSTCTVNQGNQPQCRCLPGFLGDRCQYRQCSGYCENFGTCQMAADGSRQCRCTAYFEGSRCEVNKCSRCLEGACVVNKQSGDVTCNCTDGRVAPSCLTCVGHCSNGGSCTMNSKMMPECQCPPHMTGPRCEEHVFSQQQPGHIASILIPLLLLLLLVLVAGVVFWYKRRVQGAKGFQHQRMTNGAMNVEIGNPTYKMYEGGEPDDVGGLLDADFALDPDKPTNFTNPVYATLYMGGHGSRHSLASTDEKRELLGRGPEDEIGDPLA
Sequence of receptor-associated protein (RAP) (P30533 35-357): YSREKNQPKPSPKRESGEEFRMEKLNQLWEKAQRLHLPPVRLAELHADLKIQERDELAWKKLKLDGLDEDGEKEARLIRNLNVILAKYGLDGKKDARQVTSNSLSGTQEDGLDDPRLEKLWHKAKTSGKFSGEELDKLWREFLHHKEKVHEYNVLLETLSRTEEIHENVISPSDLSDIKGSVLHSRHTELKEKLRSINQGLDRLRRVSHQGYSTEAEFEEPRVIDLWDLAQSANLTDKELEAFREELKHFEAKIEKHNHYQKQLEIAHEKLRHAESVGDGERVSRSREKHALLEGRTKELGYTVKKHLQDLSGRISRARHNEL

Substance: Cy5.5
- Passage of free dye across the BBB [1]: does not cross the BBB

Substance: RAP: receptor-associated protein, an LRP ligand
- pKd [2]: ~8.70

Substance: TFFYGGSRGKRNNFKTEEY [Angiopep-2]
- Permeability of the BBB to inulin in the presence of Angiopep-2 [3]: unaffected
- Immunohistochemical detection in brain after IV bolus injection [4]: present in the brain parenchyma
- In vitro BBB transcytosis [5]: high BBB transcytosis in vitro
- Effect of exposure to Angiopep-2 on endothelial cells [6]: unaffected
- Apparent distribution volume in brain parenchyma vs transferrin [7]: greater apparent distribution volume in brain parenchyma than transferrin

Substance: TFFYGGSRGRRNNFRTEEY [Angiopep-7]
- In vitro BBB transcytosis [5]: did not exhibit in vitro transcytosis

Substance: poly-L-glutamine
- Inhibition of [125I]-Angiopep-2 uptake into RBE4 cells [8]: unaffected

Substance: poly-L-lysine
- Inhibition of [125I]-Angiopep-2 uptake into RBE4 cells [8]: 69%

Substance: protamine
- Inhibition of [125I]-Angiopep-2 uptake into RBE4 cells [8]: 79%

Substance: receptor-associated protein (RAP) (from UniProt P30533)
- pKd [9]: 8.70

Substance: α2-macroglobulin (from UniProt P01023)
- pKd [10]: 8.70

Substance: α2-macroglobulin: LRP-1 ligand
- pKd [2]: ~8.70
